Consider eleven compounds from ChEMBL document CHEMBL1135913, “Structure-based design, synthesis, and biological evaluation of irreversible human rhinovirus 3C protease inhibitors. 6. Structure-activity studies of orally bioavailable, 2-pyridone-containing peptidomimetics” (J Med Chem, 2002).

Data set [1] deals with T1, Human rhinovirus A protease (Human rhinovirus sp., UniProt Q4U254).
T1 sequence (Q4U254 whole entry): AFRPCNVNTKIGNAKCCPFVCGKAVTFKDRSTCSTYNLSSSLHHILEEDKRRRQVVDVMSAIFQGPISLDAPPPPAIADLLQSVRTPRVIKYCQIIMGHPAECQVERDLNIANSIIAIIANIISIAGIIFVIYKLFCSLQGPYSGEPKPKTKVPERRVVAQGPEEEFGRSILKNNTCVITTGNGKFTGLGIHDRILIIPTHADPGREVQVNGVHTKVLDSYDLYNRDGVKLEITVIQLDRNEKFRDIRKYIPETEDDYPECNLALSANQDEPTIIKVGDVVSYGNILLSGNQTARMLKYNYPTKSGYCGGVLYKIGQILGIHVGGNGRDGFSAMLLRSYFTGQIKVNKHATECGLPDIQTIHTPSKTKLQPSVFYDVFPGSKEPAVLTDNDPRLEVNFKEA
The data set can be described thus: Inhibition of HRV Protease 3CP (serotype 14). On the set-up: species or system Rhinovirus B.

Data set [2] concerns the target T2, Human rhinovirus A protease (Human rhinovirus sp.) (UniProt Q4U254).
T2 sequence (whole entry): T1 sequence (Q4U254 whole entry)
In words: Inhibitory activity against Human Rhinovirus Protease 3C (serotype 14). Particulars: Rhinovirus B.

Data set [3] has as its target T2, Human rhinovirus A protease (Human rhinovirus sp.). In words: (§1) cytotoxicity against HRV Protease 3CP (serotype 14).
Data set [4] has the same target. The data set can be described thus: cytotoxicity against Human Rhinovirus Protease 3C (serotype 10). In kind it is functional.
Data set [5] has the same target. The data set can be described thus: (§2) cytotoxicity against Human Rhinovirus Protease 3C (serotype 14). It is filed as functional.
Data set [6] shares this target. In words: cytotoxicity against Human Rhinovirus Protease 3C (serotype 1A). It is filed as functional.
A short description of data set [7]: Loss of compound (%metabolized) after 30 min exposure to human liver microsomes. It is filed as ADME, Microsome. The conditions noted are these: read-out: Metabolism. In outline: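 Pooled human liver microsomes (1 mg/mL, 6–8 livers) with 2 mM NADPH in 100 mM potassium phosphate pH 7.4 were preincubated 1 min at 37 °C. Compound was added at 25 μM and incubated 30 min, then quenched with acetonitrile. Loss was measured against time-zero controls by reversed-phase HPLC with UV at 215 nm.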
In general terms: Liver microsomes are vesicles of endoplasmic reticulum, rich in cytochrome P450 enzymes.

Data set [8] addresses T2, Human rhinovirus A protease (Human rhinovirus sp.). In words: cytotoxicity against HRV Protease 3CP (serotype 1A). It is filed as functional.
For data set [9] the target is unchanged. The data set can be described thus: cytotoxicity against HRV Protease 3CP (serotype 10). It is filed as functional.
Data set [10] has the same target. Described as §1. It is filed as functional.
Data set [11] shares this target. Described as §2.
The target is the same in data set [12]. The data set can be described thus: cytotoxicity against HRV Protease 3CP (serotype 1A),. In kind it is functional.
Data set [13] shares this target. The data set can be described thus: cytotoxicity against HRV Protease 3CP (serotype 10),. In kind it is functional.
For data set [14] the target is unchanged. In words: cytotoxicity against HRV Protease 3CP (serotype 14),. It is filed as functional.

One may read the EC50 as the concentration needed to bring the measured effect to its halfway point. The CC50 is the concentration giving 50% cytotoxicity. A higher CC50 goes with lower toxicity to the cells.

With `CCOC(=O)/C=C/[C@H](CCC(N)=O)NC(=O)[C@H](Cc1ccccc1)n1cccc(NC(C)=O)c1=O`, the 50% effective concentration (EC50) in data set [1] was determined as 0.888 µM. For the same compound, the K obs / 1 in data set [2] was 7660 M⁻¹ s⁻¹. The compound also displayed a CC50 in data set [3] greater than 10 µM.

As to `Cc1cc(CCCOc2c(C)cc(-c3noc(C(F)(F)F)n3)cc2C)on1` [PLECONARIL], the EC50 in data set [1] was found to be 0.058 µM. Further, in [3], the CC50 is greater than 10 µM.

`CCOC(=O)/C=C/[C@H](CCC(N)=O)NC(=O)[C@H](Cc1ccccc1)n1ccc(C)c(NC(=O)OCc2ccccc2)c1=O` yielded a K obs / 1 in data set [2] of 25800 M⁻¹ s⁻¹.

Regarding `CCOC(=O)/C=C/[C@H](CCC(N)=O)NC(=O)[C@H](Cc1ccccc1)n1cccc(NC(=O)OCc2ccccc2)c1=O`, the figures for the CC50 in [4], in data set [5] and in data set [6] were greater than 10 µM, 50 µM and greater than 10 µM, respectively.

Turning to `CCOC(=O)/C=C/[C@H](C[C@@H]1CCNC1=O)NC(=O)[C@H](Cc1ccc(F)cc1)n1cccc(NC(=O)c2cc(C)on2)c1=O`, in [7], the metabolised at 0.5 h worked out at 95%. Besides, in [1], a half-maximal response (EC50) required 0.002 µM. Further, the CC50 in [8], in data set [9] and in [10] was greater than 10 µM throughout. This compound also displayed a K obs / 1 in data set [2] of 1.25e+06 M⁻¹ s⁻¹.

In turn, `CCOC(=O)/C=C/[C@H](CCC(N)=O)NC(=O)[C@H](Cc1ccccc1)NC(=O)[C@H](CC(C)C)NC(=O)OCc1ccccc1` came in with a CC50 in data set [11] greater than 320 µM.

`CCOC(=O)/C=C/[C@H](CCC(N)=O)NC(=O)[C@H](Cc1ccccc1)n1cccc(NC(=O)C2CCCO2)c1=O` (stereo partly drawn) returned an EC50 in [1] of 1.78 µM. The compound also returned a K obs / 1 in data set [2] of 3750 M⁻¹ s⁻¹. The compound further registered a CC50 in [3] greater than 10 µM.

Turning to `CCOC(=O)/C=C/[C@H](CCC(N)=O)NC(=O)[C@H](CC1CCCCC1)n1cccc(NC(=O)OCc2ccccc2)c1=O`, in [1], the EC50 worked out at 0.178 µM. The compound further gave a K obs / 1 in data set [2] of 6500 M⁻¹ s⁻¹. The CC50 in [3] was greater than 10 µM.

In the case of `CCOC(=O)/C=C/[C@H](CCC(N)=O)NC(=O)[C@H](Cc1ccc(F)c(F)c1)n1cccc(NC(=O)OCc2ccccc2)c1=O`, in [1], the EC50 worked out at 0.003 µM. Further, the CC50 in [12], in [13] and in data set [14] was greater than 10 µM throughout. The K obs / 1 in data set [2] amounted to 193000 M⁻¹ s⁻¹.

The compound `CCOC(=O)/C=C/[C@H](CCC(N)=O)NC(=O)[C@H](Cc1ccccc1)n1cccc(NC(=O)c2cc(Cl)on2)c1=O` yielded an EC50 in data set [1] of 0.024 µM. Further, in data set [2], the K obs / 1 was found to be 134000 M⁻¹ s⁻¹. The compound further yielded a 50% cytotoxic concentration (CC50) in data set [3] greater than 10 µM.

Consider `CCOC(=O)/C=C/[C@H](CCC(N)=O)NC(=O)[C@H](Cc1ccccc1)n1cccc(NC(=O)c2cc(C)on2)c1=O`, for which the concentration for a half-maximal effect (EC50) in data set [1] came to 0.016 µM. Besides, the K obs / 1 in data set [2] worked out at 329000 M⁻¹ s⁻¹. This compound showed a CC50 in [3] greater than 10 µM.
